Experimental findings from ChEMBL document CHEMBL1157621, “Synthesis, biological activity, and molecular modeling studies of 1H-1,2,3-triazole derivatives of carbohydrates as alpha-glucosidases inhibitors” (J Med Chem, 2010) are described below.

The source made the active and inactive calls.

The target of assay [1] is Alpha-glucosidase MAL12 (Saccharomyces cerevisiae S288c) (UniProt P53341). Kind of assay: Inhibition of yeast alpha-glucosidase MAL12 assessed as inhibition of p-nitrophenol release at 500 uM by spectrophotometry relative to control. A digest of the protocol: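 Baker's yeast maltase, with p-nitrophenyl-α-D-glucopyranoside as substrate. Released p-nitrophenol was read at 405 nm. Compounds were screened at a fixed 500 μM, and activity was expressed as percent inhibition relative to a no-inhibitor control assay. Acarbose served as comparator.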
Chain of Alpha-glucosidase MAL12 (Saccharomyces cerevisiae S288c) (P53341 whole entry): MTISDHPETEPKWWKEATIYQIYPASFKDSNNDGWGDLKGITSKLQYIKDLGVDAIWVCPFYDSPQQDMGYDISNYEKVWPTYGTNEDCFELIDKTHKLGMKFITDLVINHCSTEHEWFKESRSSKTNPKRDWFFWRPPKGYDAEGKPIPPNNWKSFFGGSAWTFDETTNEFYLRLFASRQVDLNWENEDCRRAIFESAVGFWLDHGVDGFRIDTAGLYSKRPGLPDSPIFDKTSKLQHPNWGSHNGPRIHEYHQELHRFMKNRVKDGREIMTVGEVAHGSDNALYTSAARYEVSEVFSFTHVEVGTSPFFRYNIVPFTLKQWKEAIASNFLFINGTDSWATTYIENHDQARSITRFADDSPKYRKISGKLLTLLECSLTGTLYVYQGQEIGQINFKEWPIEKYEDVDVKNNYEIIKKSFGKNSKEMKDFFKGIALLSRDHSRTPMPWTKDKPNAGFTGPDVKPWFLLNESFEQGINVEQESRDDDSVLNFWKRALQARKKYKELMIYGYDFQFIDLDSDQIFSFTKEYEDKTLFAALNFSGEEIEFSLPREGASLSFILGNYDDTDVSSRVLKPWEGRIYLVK

Assay [2] concerns Rattus norvegicus. Kind of assay: Hypoglycemic activity in maltose-fed Wistar rat assessed as reduction in postprandial blood glucose level at 50 mg/kg, po administered 5 mins before maltose challenge measured after 30 mins of maltose infusion.
In assay [3] the test system is Rattus norvegicus. The assay can be described thus: Hypoglycemic activity in maltose-fed Wistar rat assessed as reduction in postprandial blood glucose level at 50 mg/kg, po administered 5 mins before maltose challenge measured after 60 mins of maltose infusion.
In assay [4] the target is Alpha-glucosidase MAL12 (Saccharomyces cerevisiae S288c, UniProt P53341). Kind of assay: Inhibition of yeast alpha-glucosidase MAL12 assessed as inhibition of p-nitrophenol release by spectrophotometry. The essentials:
(§1)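 Yeast maltase activity was followed by p-nitrophenol release from p-nitrophenyl-α-D-glucopyranoside at 405 nm. IC50 was defined as the concentration giving 50% inhibition under assay conditions. Acarbose was tested in the same assay, and the ratio was taken as acarbose IC50 over compound IC50.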

Assay [5] concerns the target Alpha-glucosidase MAL12 (Saccharomyces cerevisiae S288c) (UniProt P53341). Kind of assay: Ratio of acarbose IC50 to compound IC50 for yeast alpha-glucosidase MAL12. The essentials: as §1

Chain of Alpha-glucosidase MAL12 (P53341 whole entry): as above

On to `CO[C@@H]1O[C@H](Cn2cc(CO)nn2)[C@H]2OC(C)(C)O[C@@H]12`, for which the inhibition (as a rule, how much of the control response was suppressed) in assay [1] stood at 46.5%. Turning to `CCC(C)(O)c1cn(C[C@H]2O[C@@H](OC)[C@@H]3OC(C)(C)O[C@@H]32)nn1` (some centres not stated), the inhibition in assay [1] is 41.1%. On the same count and under the same terms, the value for `CC1(C)O[C@H]2O[C@H](Cn3cc(CO)nn3)[C@H](O)[C@H]2O1` was 68.8%. As for `CO[C@@H]1O[C@H](Cn2cc(COc3ccccc3)nn2)[C@H]2OC(C)(C)O[C@@H]12`, the outcome in assay [2] and in assay [3] was Active. In assay [4], the IC50 – broadly, the concentration that inhibits the measured activity by half – turned out to be 5.7 µM. Besides, in assay [5], the Ratio IC50 came out at 20. Besides, in assay [1], the inhibition worked out at 98.4%. Consider `CC1(C)O[C@H]2O[C@H]([C@H]3COC(C)(C)O3)[C@@H](n3cc(-c4ccccc4)nn3)[C@H]2O1`, for which the inhibition in assay [1] was 73.1%. On the same count and under the same terms, the value for `CC1(C)O[C@H]2O[C@H](Cn3cc(C4=CCCCC4)nn3)[C@H](O)[C@H]2O1` was 33.3%; that for `CC1(C)O[C@H]2O[C@H](Cn3cc(-c4ccccc4)nn3)[C@H](O)[C@H]2O1` was 87.9%. As to `CCOC(=O)c1cn(C[C@H]2O[C@@H](OC)[C@@H]3OC(C)(C)O[C@@H]32)nn1`, the half-maximal inhibitory concentration (IC50) in assay [4] is 15.1 µM. Also, the inhibition in assay [1] was found to be 98%.

Take `CO[C@@H]1O[C@H](Cn2cc(CCCCl)nn2)[C@H]2OC(C)(C)O[C@@H]12`: in assay [1], the inhibition is 99.5%. Take `C[C@H]1O[C@H](O[C@H]2[C@H](O)[C@@H](O)[C@@H](O[C@H]3[C@H](O)[C@@H](O)C(O)O[C@@H]3CO)O[C@@H]2CO)[C@H](O)[C@@H](O)[C@@H]1N[C@H]1C=C(CO)[C@@H](O)[C@H](O)[C@H]1O` (some centres not stated): the outcome in assay [2] and in assay [3] was Active. In addition, the inhibition in assay [1] was found to be 48.1%. Regarding `CC1(C)O[C@H]2[C@@H](O1)[C@@H](Cn1cc(-c3ccccc3)nn1)O[C@@H]1OC(C)(C)O[C@@H]12`, in assay [1], the inhibition is 99.4%. Turning to `CO[C@@H]1O[C@H](Cn2cc(C3=CCCCC3)nn2)[C@H]2OC(C)(C)O[C@@H]12`, the IC50 in assay [4] came to 3.8 µM. Further, the Ratio IC50 in assay [5] was found to be 25. Moreover, the inhibition in assay [1] is 98.1%. As to `CO[C@@H]1O[C@H](Cn2cc(-c3ccccc3)nn2)[C@H]2OC(C)(C)O[C@@H]12`, the result in assay [2] and in assay [3] was Active. For the same compound, the IC50 in assay [4] was found to be 14.9 µM. Besides, the inhibition in assay [1] was determined as 94.4%. As for `CO[C@@H]1O[C@H](Cn2cc(C(C)(C)O)nn2)[C@H]2OC(C)(C)O[C@@H]12`, the inhibition in assay [1] is 60.2%. `CO[C@@H]1O[C@H](Cn2cc(COC3CCCCO3)nn2)[C@H]2OC(C)(C)O[C@@H]12` (some centres not stated): in assay [4], the IC50 is 24.7 µM. Further, in assay [1], the inhibition turned out to be 79.5%.

As to `CCCc1cn(C[C@H]2O[C@@H](OC)[C@@H]3OC(C)(C)O[C@@H]32)nn1`, in assay [1], the inhibition worked out at 44.9%.

Take `CO[C@@H]1O[C@H](Cn2cc(C3(O)CCCCC3)nn2)[C@H]2OC(C)(C)O[C@@H]12`: the concentration for half-maximal inhibition (IC50) in assay [4] was 5.2 µM. Moreover, the Ratio IC50 in assay [5] was found to be 20. For the same compound, the inhibition in assay [1] turned out to be 98.5%.
